Source: ChEMBL document CHEMBL1944580, “Synthesis of novel sulfonamide-1,2,4-triazoles, 1,3,4-thiadiazoles and 1,3,4-oxadiazoles, as potential antibacterial and antifungal agents. Biological evaluation and conformational analysis studies” (2012)
Values after ≈ are worked out from the molar mass of the structure shown.

Key:
Pseudomonas aeruginosa [1] = assay: Antibacterial activity against Pseudomonas aeruginosa ATCC 27853 treated for 24 hrs followed by sub-cultivated for 72 hrs by micro dilution method; format: functional
Summary of the method: (§1)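 2 µl from each well was serially subcultured into 100 µl fresh broth per well and incubated a further 72 h. MBC is the lowest concentration with no visible growth, taken as 99.5% killing of the original inoculum. Streptomycin and ampicillin were the positive controls.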

Penicillium ochrochloron [2] = assay: Antifungal activity against Penicillium ochrochloron ATCC 9112 after 72 hrs by serial dilution method; format: functional; conditions: ATCC 9112, 72 h
Summary of the method: (§2)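 Modified microdilution MIC. Spores were washed from malt agar cultures with sterile 0.85% saline containing 0.1% Tween 80 and adjusted to about 1.0 × 10^5 per 100 µl well in malt broth. Compounds were dissolved in DMSO (1 mg/ml). Plates incubated 72 h at 28 °C. MIC is the lowest concentration with no visible growth under a binocular microscope. Bifonazole and ketoconazole were the references.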

Aspergillus fumigatus [3] = assay: Antifungal activity against Aspergillus fumigatus human isolate treated for 72 hrs followed by sub-cultivated for 5 days by serial dilution method; format: functional
Summary of the method: (§3)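 MFC obtained after the 72 h, 28 °C malt-broth microdilution (spore inoculum about 1.0 × 10^5 per well, compounds from 1 mg/ml DMSO). 2 µl was serially subcultured into 100 µl broth per well and incubated a further 5 days at 28 °C. MFC is the lowest concentration with no visible growth, taken as 99.5% killing of the original inoculum.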

Talaromyces funiculosus [4] = assay: Antifungal activity against Penicillium funiculosum ATCC 36839 treated for 72 hrs followed by sub-cultivated for 5 days by serial dilution method; format: functional; summary of the method: as §3
Aspergillus flavus [5] = assay: Antifungal activity against Aspergillus flavus ATCC 9643 treated for 72 hrs followed by sub-cultivated for 5 days by serial dilution method; format: functional; summary of the method: as §3
Aspergillus flavus [6] = assay: Antifungal activity against Aspergillus flavus ATCC 9643 after 72 hrs by serial dilution method; format: functional; conditions: ATCC 9643, 72 h; summary of the method: as §2
Micrococcus flavus [7] = assay: Antibacterial activity against Micrococcus flavus ATCC 10240 treated for 24 hrs followed by sub-cultivated for 72 hrs by micro dilution method; format: functional; summary of the method: as §1
Penicillium ochrochloron [8] = assay: Antifungal activity against Penicillium ochrochloron ATCC 9112 treated for 72 hrs followed by sub-cultivated for 5 days by serial dilution method; format: functional; summary of the method: as §3
Escherichia coli [9] = assay: Antibacterial activity against Escherichia coli ATCC 35210 after 24 hrs by micro dilution method; format: functional; conditions: ATCC 35210, 24 h
Summary of the method: (§4)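 Microdilution MIC in 96-well plates. Bacterial suspensions adjusted in sterile saline to 1.0 × 10^5 CFU/ml, giving 1.0 × 10^4 cfu per well in LB broth. Compounds tested at up to 1 mg/ml. Plates incubated 24 h. MIC taken as the lowest concentration with no visible growth under a binocular microscope. OD at 655 nm was also read against a blank and the positive control. Streptomycin and ampicillin were the positive controls.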

Listeria monocytogenes [10] = assay: Antibacterial activity against Listeria monocytogenes NCTC 7973 treated for 24 hrs followed by sub-cultivated for 72 hrs by micro dilution method; format: functional; summary of the method: as §1
Salmonella typhimurium [11] = assay: Antibacterial activity against Salmonella Typhimurium ATCC 13311 treated for 24 hrs followed by sub-cultivated for 72 hrs by micro dilution method; format: functional, Salmonella enterica subsp. enterica serovar Typhimurium; conditions: Salmonella enterica; summary of the method: as §1
Aspergillus fumigatus [12] = assay: Antifungal activity against Aspergillus fumigatus human isolate after 72 hrs by serial dilution method; format: functional; summary of the method: as §2
Aspergillus versicolor [13] = assay: Antifungal activity against Aspergillus versicolor ATCC 11730 after 72 hrs by serial dilution method; format: functional; conditions: ATCC 11730, 72 h; summary of the method: as §2
Aspergillus niger [14] = assay: Antifungal activity against Aspergillus niger ATCC 6275 treated for 72 hrs followed by sub-cultivated for 5 days by serial dilution method; format: functional; summary of the method: as §3
Enterobacter cloacae [15] = assay: Antibacterial activity against Enterobacter cloacae human isolate treated for 24 hrs followed by sub-cultivated for 72 hrs by micro dilution method; format: functional; summary of the method: as §1
Aspergillus niger [16] = assay: Antifungal activity against Aspergillus niger ATCC 6275 after 72 hrs by serial dilution method; format: functional; conditions: ATCC 6275, 72 h; summary of the method: as §2
Escherichia coli [17] = assay: Antibacterial activity against Escherichia coli ATCC 35210 treated for 24 hrs followed by sub-cultivated for 72 hrs by micro dilution method; format: functional; summary of the method: as §1
Bacillus cereus [18] = assay: Antibacterial activity against Bacillus cereus clinical isolate after 24 hrs by micro dilution method; format: functional; summary of the method: as §4
Listeria monocytogenes [19] = assay: Antibacterial activity against Listeria monocytogenes NCTC 7973 after 24 hrs by micro dilution method; format: functional; conditions: NCTC 7973, 24 h; summary of the method: as §4
Trichoderma viride [20] = assay: Antifungal activity against Trichoderma viride IAM 5061 after 72 hrs by serial dilution method; format: functional; conditions: IAM 5061, 72 h; summary of the method: as §2
Bacillus cereus [21] = assay: Antibacterial activity against Bacillus cereus clinical isolate treated for 24 hrs followed by sub-cultivated for 72 hrs by micro dilution method; format: functional; summary of the method: as §1
Micrococcus flavus [22] = assay: Antibacterial activity against Micrococcus flavus ATCC 10240 after 24 hrs by micro dilution method; format: functional; conditions: ATCC 10240, 24 h; summary of the method: as §4
Enterobacter cloacae [23] = assay: Antibacterial activity against Enterobacter cloacae human isolate after 24 hrs by micro dilution method; format: functional; summary of the method: as §4
Pseudomonas aeruginosa [24] = assay: Antibacterial activity against Pseudomonas aeruginosa ATCC 27853 after 24 hrs by micro dilution method; format: functional; conditions: ATCC 27853, 24 h; summary of the method: as §4
Fulvia fulva [25] = assay: Antifungal activity against Fulvia fulva treated for 72 hrs followed by sub-cultivated for 5 days by serial dilution method; format: functional; summary of the method: as §3
Aspergillus versicolor [26] = assay: Antifungal activity against Aspergillus versicolor ATCC 11730 treated for 72 hrs followed by sub-cultivated for 5 days by serial dilution method; format: functional; summary of the method: as §3
Staphylococcus aureus [27] = assay: Antibacterial activity against Staphylococcus aureus ATCC 6538 after 24 hrs by micro dilution method; format: functional; conditions: ATCC 6538, 24 h; summary of the method: as §4
Fulvia fulva [28] = assay: Antifungal activity against Fulvia fulva after 72 hrs by serial dilution method; format: functional; summary of the method: as §2
Staphylococcus aureus [29] = assay: Antibacterial activity against Staphylococcus aureus ATCC 6538 treated for 24 hrs followed by sub-cultivated for 72 hrs by micro dilution method; format: functional; summary of the method: as §1
Trichoderma viride [30] = assay: Antifungal activity against Trichoderma viride IAM 5061 treated for 72 hrs followed by sub-cultivated for 5 days by serial dilution method; format: functional; summary of the method: as §3
Talaromyces funiculosus [31] = assay: Antifungal activity against Penicillium funiculosum ATCC 36839 after 72 hrs by serial dilution method; format: functional; conditions: ATCC 36839, 72 h; summary of the method: as §2
Salmonella typhimurium [32] = assay: Antibacterial activity against Salmonella Typhimurium ATCC 13311 after 24 hrs by micro dilution method; format: functional, Salmonella enterica subsp. enterica serovar Typhimurium; conditions: Salmonella enterica, ATCC 13311, 24 h; summary of the method: as §4

Structure (SMILES)	MBC (Pseudomonas aeruginosa [1])	MIC (Penicillium ochrochloron [2])	MFC (Aspergillus fumigatus [3])	MFC (Talaromyces funiculosus [4])	MFC (Aspergillus flavus [5])	MIC (Aspergillus flavus [6])	MBC (Micrococcus flavus [7])	MFC (Penicillium ochrochloron [8])	MIC (Escherichia coli [9])	MBC (Listeria monocytogenes [10])	MBC (Salmonella typhimurium [11])	MIC (Aspergillus fumigatus [12])	MIC (Aspergillus versicolor [13])	MFC (Aspergillus niger [14])	MBC (Enterobacter cloacae [15])	MIC (Aspergillus niger [16])	MBC (Escherichia coli [17])	MIC (Bacillus cereus [18])	MIC (Listeria monocytogenes [19])	MIC (Trichoderma viride [20])	other results
CCCCn1c(Cc2cc(OC)c(OC)cc2S(=O)(=O)N(C)C)n[nH]c1=O	380 µM (≈ 151 µg/mL)	130 µM (≈ 51.8 µg/mL)	250 µM (≈ 99.6 µg/mL)	250 µM (≈ 99.6 µg/mL)	380 µM (≈ 151 µg/mL)	130 µM (≈ 51.8 µg/mL)	630 µM (≈ 251 µg/mL)	380 µM (≈ 151 µg/mL)	130 µM (≈ 51.8 µg/mL)	380 µM (≈ 151 µg/mL)	760 µM (≈ 303 µg/mL)	250 µM (≈ 99.6 µg/mL)	130 µM (≈ 51.8 µg/mL)	380 µM (≈ 151 µg/mL)	760 µM (≈ 303 µg/mL)	130 µM (≈ 51.8 µg/mL)	250 µM (≈ 99.6 µg/mL)	250 µM (≈ 99.6 µg/mL)	380 µM (≈ 151 µg/mL)	30 µM (≈ 12 µg/mL)	MBC (Bacillus cereus [21]): 760 µM (≈ 303 µg/mL); MIC (Micrococcus flavus [22]): 630 µM (≈ 251 µg/mL); MIC (Enterobacter cloacae [23]): 500 µM (≈ 199 µg/mL); MIC (Pseudomonas aeruginosa [24]): 380 µM (≈ 151 µg/mL); MFC (Fulvia fulva [25]): 250 µM (≈ 99.6 µg/mL); MFC (Aspergillus versicolor [26]): 380 µM (≈ 151 µg/mL); MIC (Staphylococcus aureus [27]): 250 µM (≈ 99.6 µg/mL); MIC (Fulvia fulva [28]): 250 µM (≈ 99.6 µg/mL); MBC (Staphylococcus aureus [29]): 500 µM (≈ 199 µg/mL); MFC (Trichoderma viride [30]): 60 µM (≈ 23.9 µg/mL); MIC (Talaromyces funiculosus [31]): 130 µM (≈ 51.8 µg/mL); MIC (Salmonella typhimurium [32]): 500 µM (≈ 199 µg/mL)
COc1cc(Cc2n[nH]c(=O)n2C(C)(C)C)c(S(=O)(=O)N(C)C)cc1OC	390 µM (≈ 155 µg/mL)	250 µM (≈ 99.6 µg/mL)	380 µM (≈ 151 µg/mL)	250 µM (≈ 99.6 µg/mL)	380 µM (≈ 151 µg/mL)	250 µM (≈ 99.6 µg/mL)	390 µM (≈ 155 µg/mL)	380 µM (≈ 151 µg/mL)	130 µM (≈ 51.8 µg/mL)	390 µM (≈ 155 µg/mL)	250 µM (≈ 99.6 µg/mL)	250 µM (≈ 99.6 µg/mL)	250 µM (≈ 99.6 µg/mL)	380 µM (≈ 151 µg/mL)	250 µM (≈ 99.6 µg/mL)	250 µM (≈ 99.6 µg/mL)	250 µM (≈ 99.6 µg/mL)	250 µM (≈ 99.6 µg/mL)	390 µM (≈ 155 µg/mL)	30 µM (≈ 12 µg/mL)	MBC (Bacillus cereus [21]): 780 µM (≈ 311 µg/mL); MIC (Micrococcus flavus [22]): 390 µM (≈ 155 µg/mL); MIC (Enterobacter cloacae [23]): 250 µM (≈ 99.6 µg/mL); MIC (Pseudomonas aeruginosa [24]): 390 µM (≈ 155 µg/mL); MFC (Fulvia fulva [25]): 250 µM (≈ 99.6 µg/mL); MFC (Aspergillus versicolor [26]): 380 µM (≈ 151 µg/mL); MIC (Staphylococcus aureus [27]): 390 µM (≈ 155 µg/mL); MIC (Fulvia fulva [28]): 250 µM (≈ 99.6 µg/mL); MBC (Staphylococcus aureus [29]): 390 µM (≈ 155 µg/mL); MFC (Trichoderma viride [30]): 250 µM (≈ 99.6 µg/mL); MIC (Talaromyces funiculosus [31]): 130 µM (≈ 51.8 µg/mL); MIC (Salmonella typhimurium [32]): 250 µM (≈ 99.6 µg/mL)
